Source: ChEMBL document CHEMBL1145812, “Synthesis and biological evaluation of 18-methoxycoronaridine congeners. Potential antiaddiction agents” (J Med Chem, 2003)

Key:
[1] = biological target: T1, Neuronal acetylcholine receptor; alpha3/beta4 (Homo sapiens, UniProt P30926+P32297); assay: Inhibition of Ach evoked currents at alpha3-beta4 nicotinic acetylcholine receptor by 20 uM concentration; type: functional
How it was run: (§1)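 HEK293 cells transiently co-transfected with nAChR α3 and β4 cDNAs plus EGFP; EGFP-positive cells recorded 12–36 h later by whole-cell voltage clamp at -70 mV. Pipette: CsCl/CsF/HEPES/EGTA, pH 7.2; bath: NaCl/KCl/HEPES/glucose, pH 7.3. Each compound was co-applied at 20 µM (one at 18 µM) with 1 mM ACh. Reported: percent inhibition, rate of inhibition and percent recovery, as mean ± SEM.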

[2] = biological target: Kappa-type opioid receptor (Cavia porcellus) (UniProt P41144); assay: Inhibition of [3H]U-69593 binding to Opioid receptor kappa 1 from guinea pig brain membranes; parameters: concentration or dose not given beside the values; conditions: concentration not given here
How it was run: (§2)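 Guinea pig brain membranes (0.5 mg protein/sample) were incubated at 25 °C in 50 mM Tris-HCl, pH 7.5, with receptor-specific radioligand and compound at 1 µM. Nonspecific binding was defined with 10 µM naloxone. Values are the mean ± SE of three separate experiments, each run in triplicate.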

[3] = Relative inhibition index (RI) was determined as the % recovery / (rate of inhibition) and is expressed relative to Compound 3; type: functional
How it was run: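 Read from the same α3β4 whole-cell ACh (1 mM) co-application recordings. The index is percent recovery divided by rate of inhibition, normalised to the parent reference ligand. Values below 1.0 mean lower Ki; values above 1.0 mean higher Ki.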

[4] = biological target: T1, Neuronal acetylcholine receptor; alpha3/beta4; assay: Recovery from Ach evoked currents at alpha3-beta4 nicotinic acetylcholine receptor at 20 uM; type: functional; how it was run: as §1
[5] = biological target: Mu-type opioid receptor (Cavia porcellus) (UniProt P97266); assay: Inhibition of [3H]DAMGO binding to Opioid receptor mu 1 from guinea pig brain membranes; parameters: concentration or dose not given beside the values; conditions: concentration not given here; how it was run: as §2
[6] = biological target: T1, Neuronal acetylcholine receptor; alpha3/beta4; assay: Rate of inhibition of Ach evoked currents at alpha3-beta4 nicotinic acetylcholine receptor by 20 uM concentration; type: functional; how it was run: as §1
[7] = biological target: Mu-type opioid receptor (Cavia porcellus) (UniProt P97266); assay: Inhibitory activity was determined against Opioid receptor mu 1 from guinea pig brain membranes at 1 uM concentration, using 0.25 nM of [3H]DAMGO radioligand; conditions: Membrane; how it was run: as §2
[8] = biological target: Kappa-type opioid receptor (Cavia porcellus, UniProt P41144); assay: Binding affinity was determined against Opioid receptor kappa 1 from guinea pig brain membranes
[9] = biological target: T1, Neuronal acetylcholine receptor; alpha3/beta4; assay: Recovery from Ach evoked currents at alpha3-beta4 nicotinic acetylcholine receptor at 20 uM concentration; type: functional; how it was run: as §1
[10] = biological target: T1, Neuronal acetylcholine receptor; alpha3/beta4; assay: Rate of inhibition of Ach evoked currents at Nicotinic acetylcholine receptor alpha3-beta4 by 20 uM concentration; type: functional; how it was run: as §1
[11] = biological target: T1, Neuronal acetylcholine receptor; alpha3/beta4; assay: Inhibition of Ach evoked currents at Nicotinic acetylcholine receptor alpha3-beta4 by 20 uM concentration; type: functional; how it was run: as §1
[12] = biological target: T1, Neuronal acetylcholine receptor; alpha3/beta4; assay: Recovery from Ach evoked currents at Nicotinic acetylcholine receptor alpha3-beta4 at 20 uM concentration; type: functional; how it was run: as §1
[13] = biological target: T1, Neuronal acetylcholine receptor; alpha3/beta4; assay: Recovery from Ach evoked currents at Nicotinic acetylcholine receptor alpha3-beta4 at 18 uM concentration; type: functional; how it was run: as §1
[14] = biological target: T1, Neuronal acetylcholine receptor; alpha3/beta4; assay: Rate of inhibition of Ach evoked currents at Nicotinic acetylcholine receptor alpha3-beta4 by 18 uM concentration; type: functional; how it was run: as §1
[15] = biological target: T1, Neuronal acetylcholine receptor; alpha3/beta4; assay: Inhibition of Ach evoked currents at Nicotinic acetylcholine receptor alpha3-beta4 by 18 uM concentration; type: functional; how it was run: as §1
Mu-type opioid receptor = Mu-type opioid receptor (Cavia porcellus, UniProt P97266); assay: Binding affinity was determined against Opioid receptor mu 1 from guinea pig brain membranes
[16] = biological target: T1, Neuronal acetylcholine receptor; alpha3/beta4; assay: Binding affinity towards Nicotinic acetylcholine receptor alpha3-beta4 determined from kinetic measures of koff/kon; type: protein-complex assay
How it was run: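 Ki was estimated as koff/kon from α3β4 whole-cell recordings with drug at 20 µM co-applied with 1 mM ACh. koff was taken from the rate of recovery and kon from the rate of inhibition.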

Mu-type opioid receptor (Cavia porcellus), sequence (P97266 whole entry): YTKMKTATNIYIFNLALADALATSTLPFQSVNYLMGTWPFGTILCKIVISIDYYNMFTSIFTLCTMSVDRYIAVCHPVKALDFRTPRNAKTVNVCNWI
Kappa-type opioid receptor (Cavia porcellus), sequence (P41144 whole entry): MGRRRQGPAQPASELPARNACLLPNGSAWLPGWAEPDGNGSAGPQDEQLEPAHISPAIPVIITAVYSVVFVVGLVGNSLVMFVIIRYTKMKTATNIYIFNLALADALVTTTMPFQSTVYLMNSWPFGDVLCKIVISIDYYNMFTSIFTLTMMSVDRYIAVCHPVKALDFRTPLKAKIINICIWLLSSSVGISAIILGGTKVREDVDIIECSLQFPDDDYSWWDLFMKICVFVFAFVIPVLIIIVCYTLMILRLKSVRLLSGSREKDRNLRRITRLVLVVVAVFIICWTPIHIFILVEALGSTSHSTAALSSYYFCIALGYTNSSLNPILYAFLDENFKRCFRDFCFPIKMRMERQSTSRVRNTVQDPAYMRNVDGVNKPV
Kappa-type opioid receptor, sequence (P41144 whole entry): as above
Mu-type opioid receptor, sequence (P97266 whole entry): as the sequence (P97266 whole entry) above
T1 sequence (P30926 whole entry): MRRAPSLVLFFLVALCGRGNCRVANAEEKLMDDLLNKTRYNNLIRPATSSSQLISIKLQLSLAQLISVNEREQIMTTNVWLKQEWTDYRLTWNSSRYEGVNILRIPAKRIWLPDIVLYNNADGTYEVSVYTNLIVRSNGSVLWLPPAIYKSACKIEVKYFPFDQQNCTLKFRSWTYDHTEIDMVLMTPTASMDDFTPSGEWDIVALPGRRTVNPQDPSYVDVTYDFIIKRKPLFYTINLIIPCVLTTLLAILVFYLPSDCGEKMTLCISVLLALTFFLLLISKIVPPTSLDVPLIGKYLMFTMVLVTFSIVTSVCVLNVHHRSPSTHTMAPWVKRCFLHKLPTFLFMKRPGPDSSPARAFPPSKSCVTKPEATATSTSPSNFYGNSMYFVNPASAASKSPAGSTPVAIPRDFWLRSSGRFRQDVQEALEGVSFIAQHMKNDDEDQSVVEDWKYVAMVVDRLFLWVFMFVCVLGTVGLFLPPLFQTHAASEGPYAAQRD
T1 sequence (P32297 whole entry): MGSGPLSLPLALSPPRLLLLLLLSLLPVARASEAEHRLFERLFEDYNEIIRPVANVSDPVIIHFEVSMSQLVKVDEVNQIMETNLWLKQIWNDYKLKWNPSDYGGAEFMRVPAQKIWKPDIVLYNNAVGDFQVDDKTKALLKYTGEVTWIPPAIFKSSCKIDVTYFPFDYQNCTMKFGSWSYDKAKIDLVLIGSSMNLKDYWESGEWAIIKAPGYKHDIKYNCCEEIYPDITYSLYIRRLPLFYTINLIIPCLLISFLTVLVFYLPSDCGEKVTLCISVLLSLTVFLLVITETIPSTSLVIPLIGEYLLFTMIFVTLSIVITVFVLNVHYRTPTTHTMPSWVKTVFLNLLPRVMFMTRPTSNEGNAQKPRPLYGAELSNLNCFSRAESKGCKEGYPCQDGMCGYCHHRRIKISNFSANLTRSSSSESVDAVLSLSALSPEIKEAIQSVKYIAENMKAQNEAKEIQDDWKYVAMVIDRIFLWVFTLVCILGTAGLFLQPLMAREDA

Compound | inhibition [1] [%] | inhibition [2] [%] | RI [3] | Recovery [4] [%] | inhibition [5] [%] | Rate of inhibition [6] [s⁻¹] | further results
COCCC1C2CN3CCc4c([nH]c5ccccc45)[C@](C(=O)OC)(C2)[C@H]13 (some centres undefined) | 94 | 10 | 1.6 | 14 | 18 | 4.1 | –
COCC[C@H]1CC2CN3CCc4c([nH]c5ccccc45)[C@](C(=O)O)(C2)[C@H]13 | 59 | 7 | 2.4 | 27 | – | 5.1 | inhibition [7]: 11%
COCC[C@H]1CC2CN3CCc4c([nH]c5ccccc45)[C@](C(=O)OCCNC(C)=O)(C2)[C@H]13 | 95 | 3 | 3.1 | 45 | 0 | 6.7 | –
COCC[C@H]1CC2CN3CCc4c([nH]c5ccccc45)[C@](C(=O)NCCCCCCNC(=O)CCCC[C@@H]4SCC5NC(=O)NC54)(C2)C13 (some centres undefined) | – | 9 | – | – | 19 | – | –
COCC[C@H]1CC2CN3CCc4c([nH]c5ccccc45)[C@](C(=O)OCCN(C)C)(C2)[C@H]13 | 98 | 78 | 0.7 | 16 | 16 | 10.3 | Ki [8]: 188 nM
COCC[C@H]1CC2CN3CCc4c([nH]c5ccccc45)[C@](C(=O)NCCO)(C2)[C@H]13 | 85 | 9 | 4.7 | 80 | 7 | 7.9 | –
COCC[C@H]1CC2CN3CCc4c([nH]c5ccccc45)[C@](C(=O)NCCN(C)C)(C2)[C@H]13 | 93 | 11 | 3.9 | – | 4 | 9.5 | Recovery [9]: 81%
COCC[C@H]1CC2CN3CCc4c([nH]c5ccccc45)[C@](C(=O)OCCO)(C2)[C@H]13 | 97 | 8 | 1.2 | 20 | 8 | 7.6 | –
COCCNC(=O)[C@@]12CC3C[C@H](CCOC)[C@@H]1N(CCc1c2[nH]c2ccccc12)C3 | 96 | 6 | 2.3 | – | 10 | 9.2 | Recovery [9]: 46%
COC(=O)[C@@]12CC3C[C@H](CCOCc4ccccc4)[C@@H]1N(CCc1c2[nH]c2ccccc12)C3 | – | 6 | – | – | – | – | inhibition [7]: 12%; Rate of inhibition [10]: 2.2 s⁻¹; inhibition [11]: 64%; Recovery [12]: 0%
COC(=O)[C@@]12CC3C[C@H](CCO)[C@@H]1N(CCc1c2[nH]c2ccccc12)C3 | – | 4 | 5.4 | – | 15 | – | Recovery [13]: 73%; Rate of inhibition [14]: 6.5 s⁻¹; inhibition [15]: 98%
COCCOC(=O)[C@@]12CC3C[C@H](CCOC)[C@@H]1N(CCc1c2[nH]c2ccccc12)C3 | 99 | 24 | 0.6 | 8 | 5 | 6 | –
COC(=O)[C@@]12CC3C[C@H](CCN(C)C)[C@@H]1N(CCc1c2[nH]c2ccccc12)C3 | 99 | 11 | 0.9 | 16 | 15 | 8 | –
CNCC[C@H]1CC2CN3CCc4c([nH]c5ccccc45)[C@](C(=O)OC)(C2)[C@H]13 | 98 | 7 | 1.1 | 21 | 24 | 8.5 | –
COCC[C@H]1CC2CN3CCc4c([nH]c5ccccc45)[C@](C(=O)OC)(C2)[C@H]13 [18-METHOXYCORONARIDINE] | – | 20 | 1 | – | 50 | – | Ki [8]: 5100 nM; Rate of inhibition [10]: 5.5 s⁻¹; Ki (Mu-type opioid receptor): 1100 nM; Ki [16]: 700 nM; inhibition [11]: 98%; Recovery [12]: 12%
